Ends that are not written are not given here.
Target: recombinant human VEGFR-2 (Homo sapiens, UniProt P35968)
Assay: SPR binding affinity to immobilized VEGFR-2
Procedure, shortened: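 Recombinant human receptor protein amine-coupled to a CM5 chip. Test peptides diluted in HBS-EP buffer and flowed over the surface at 0.0156, 0.03125, 0.0625, 0.125 and 0.25 μM, with resonance unit changes recorded. Response curves were fitted to a 1:1 Langmuir binding model to give the equilibrium dissociation constant KD.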

Chain of recombinant human VEGFR-2 (P35968 20-1356): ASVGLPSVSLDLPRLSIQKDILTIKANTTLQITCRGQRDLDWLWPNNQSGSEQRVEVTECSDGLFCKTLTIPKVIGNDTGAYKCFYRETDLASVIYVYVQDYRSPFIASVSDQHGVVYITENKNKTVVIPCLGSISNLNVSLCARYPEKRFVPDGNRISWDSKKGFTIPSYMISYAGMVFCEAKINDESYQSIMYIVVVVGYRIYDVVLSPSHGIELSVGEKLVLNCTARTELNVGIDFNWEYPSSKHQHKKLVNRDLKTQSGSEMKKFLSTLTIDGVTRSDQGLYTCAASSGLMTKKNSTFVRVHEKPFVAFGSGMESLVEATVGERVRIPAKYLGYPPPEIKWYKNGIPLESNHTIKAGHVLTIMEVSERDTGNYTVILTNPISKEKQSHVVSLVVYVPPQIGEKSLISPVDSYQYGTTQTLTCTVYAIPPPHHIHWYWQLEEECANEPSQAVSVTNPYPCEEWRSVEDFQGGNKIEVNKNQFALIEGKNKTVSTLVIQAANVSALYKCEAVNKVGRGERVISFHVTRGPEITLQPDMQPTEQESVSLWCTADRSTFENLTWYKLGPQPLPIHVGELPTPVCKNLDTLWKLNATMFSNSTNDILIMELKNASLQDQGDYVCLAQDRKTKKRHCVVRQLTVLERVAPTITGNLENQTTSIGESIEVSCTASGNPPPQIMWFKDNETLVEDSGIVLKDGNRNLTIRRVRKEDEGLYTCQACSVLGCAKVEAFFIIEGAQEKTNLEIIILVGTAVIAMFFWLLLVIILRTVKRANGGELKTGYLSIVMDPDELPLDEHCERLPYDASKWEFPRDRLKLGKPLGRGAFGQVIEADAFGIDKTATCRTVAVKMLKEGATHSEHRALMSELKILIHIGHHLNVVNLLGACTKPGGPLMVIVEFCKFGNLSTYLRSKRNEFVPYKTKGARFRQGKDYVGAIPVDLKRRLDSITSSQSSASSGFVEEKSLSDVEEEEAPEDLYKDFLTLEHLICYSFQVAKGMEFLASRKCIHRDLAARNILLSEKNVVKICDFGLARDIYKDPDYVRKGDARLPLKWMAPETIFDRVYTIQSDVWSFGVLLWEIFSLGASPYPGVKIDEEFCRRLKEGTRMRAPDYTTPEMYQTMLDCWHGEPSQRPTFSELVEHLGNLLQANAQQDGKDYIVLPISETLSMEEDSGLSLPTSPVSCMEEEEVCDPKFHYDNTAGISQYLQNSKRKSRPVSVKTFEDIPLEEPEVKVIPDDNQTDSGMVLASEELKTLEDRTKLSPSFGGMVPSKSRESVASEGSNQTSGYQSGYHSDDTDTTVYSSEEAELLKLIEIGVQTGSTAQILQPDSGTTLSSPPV

In the case of `CC(C)C[C@H](NC(=O)[C@H](Cc1c[nH]c2ccccc12)NC(=O)[C@@H](NC(=O)[C@H](C)NC(=O)[C@H](CS)NC(=O)[C@H](CCCNC(=N)N)NC(=O)[C@H](CCCNC(=N)N)NC(=O)[C@H](CCCNC(=N)N)NC(=O)[C@H](CCC(N)=O)NC(=O)[C@H](CCCNC(=N)N)NC(=O)[C@H](CCCNC(=N)N)NC(=O)[C@H](CCCCN)NC(=O)[C@H](CCCCN)NC(=O)[C@@H](N)CCCNC(=N)N)[C@@H](C)O)C(=O)N1CCC[C@H]1C(=O)N1CCC[C@H]1C(=O)N[C@@H](CCCNC(=N)N)C(=O)O` [TAT-AT7], the Kd is reported as 22.8 nM.

In the case of ATWLPPRC [AT7], the Kd is reported as 283 nM.

— article PMC7669533 (International Journal of Nanomedicine, 2020)
